Data set [1] in a line: Inhibitory activity against metabotropic glutamate receptor 5 (mGluR5). A digest of the protocol:
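Functional FLIPR assay in CHO cells transfected with mGlu5 receptor.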

A short description of data set [2]: Half life was determined; 1-2h. It counts as ADME.
Data set [3] deals with Metabotropic glutamate receptor 5 (Homo sapiens) (UniProt P41594). The data set can be described thus: Percent inhibition against metabotropic glutamate receptor 5 (mGluR5) at 10 uM.
Chain of Metabotropic glutamate receptor 5 (Homo sapiens) (P41594 21-1212 limits assumed): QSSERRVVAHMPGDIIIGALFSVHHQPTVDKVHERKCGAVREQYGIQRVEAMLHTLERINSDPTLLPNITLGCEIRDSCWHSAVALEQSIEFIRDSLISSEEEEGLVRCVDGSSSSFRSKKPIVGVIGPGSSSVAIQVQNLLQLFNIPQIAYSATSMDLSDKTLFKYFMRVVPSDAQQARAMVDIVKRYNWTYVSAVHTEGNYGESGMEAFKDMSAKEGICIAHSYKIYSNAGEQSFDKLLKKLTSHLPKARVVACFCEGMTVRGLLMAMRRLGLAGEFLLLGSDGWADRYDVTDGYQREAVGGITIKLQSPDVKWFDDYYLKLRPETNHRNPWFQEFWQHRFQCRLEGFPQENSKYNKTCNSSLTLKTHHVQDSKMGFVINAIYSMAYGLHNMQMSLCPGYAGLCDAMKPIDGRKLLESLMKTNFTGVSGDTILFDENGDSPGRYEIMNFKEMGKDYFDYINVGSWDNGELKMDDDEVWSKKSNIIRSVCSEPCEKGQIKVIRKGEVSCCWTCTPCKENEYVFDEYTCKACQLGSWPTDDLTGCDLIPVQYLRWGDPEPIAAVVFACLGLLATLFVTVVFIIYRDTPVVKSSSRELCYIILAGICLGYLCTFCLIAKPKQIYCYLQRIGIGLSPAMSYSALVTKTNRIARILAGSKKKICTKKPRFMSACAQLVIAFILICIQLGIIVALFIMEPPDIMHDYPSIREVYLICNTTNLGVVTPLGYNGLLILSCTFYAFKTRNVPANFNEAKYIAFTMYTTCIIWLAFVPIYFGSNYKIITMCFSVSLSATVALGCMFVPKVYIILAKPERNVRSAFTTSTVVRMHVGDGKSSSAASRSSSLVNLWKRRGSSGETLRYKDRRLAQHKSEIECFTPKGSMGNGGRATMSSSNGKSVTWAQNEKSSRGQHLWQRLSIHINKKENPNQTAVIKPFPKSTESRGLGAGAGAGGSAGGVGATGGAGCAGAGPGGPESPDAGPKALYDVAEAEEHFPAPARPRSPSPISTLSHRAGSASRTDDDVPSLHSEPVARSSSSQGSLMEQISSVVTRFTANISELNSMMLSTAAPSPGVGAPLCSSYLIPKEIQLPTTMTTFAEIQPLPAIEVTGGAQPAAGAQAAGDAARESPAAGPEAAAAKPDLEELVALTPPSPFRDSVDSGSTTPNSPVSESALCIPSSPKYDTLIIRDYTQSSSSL

In turn, `O=C(COC(=O)c1ccc(N2C(=O)C3CC=CCC3C2=O)cc1)c1ccc2c(c1)CCC2` (stereo not drawn) showed a Ki in data set [1] of 401 nM.
For the molecule `Cc1ccc(C(=O)COC(=O)c2ccc(N3C(=O)CCC3=O)cc2)cc1C`, the half-life in data set [2] was 2 h. Also, the inhibitory constant (Ki) in data set [1] was determined as 506 nM.
For `Cc1ccc(C(=O)COC(=O)c2ccc(N3C(=O)[C@H]4CCCC[C@H]4C3=O)cc2)cc1C`, the Ki in data set [1] was 190 nM.
Same read-out and setting: under `O=C(COC(=O)c1ccc(N2C(=O)C3CC=CCC3C2=O)cc1)c1ccc(N2CCOCC2)cc1` (stereo not drawn) stands 3360 nM.
Take `Cc1ccc(C(=O)COC(=O)c2ccc(NC(=O)C3CC=CCC3C(=O)O)cc2)cc1C` (stereo not drawn): the inhibition in data set [3] turned out to be 34%.
Regarding `Cc1ccc(C(=O)COC(=O)c2ccc(N3C(=O)C4CC=CCC4C3=O)cc2)cc1` (stereo not drawn), in data set [1], the inhibitory constant (Ki) came out at 9480 nM.
`Cc1ccc2c(c1)C(=O)N(c1ccc(C(=O)OCC(=O)c3ccc(C)c(C)c3)cc1)C2=O` registered an inhibition in data set [3] of 28%.
`Cc1ccc(C(=O)COC(=O)c2ccc(N3C(=O)C4CC(Br)C(Br)CC4C3=O)cc2)cc1C` (stereo not drawn) showed an inhibitory constant (Ki) in data set [1] of 98 nM.
For the molecule `Cc1ccc(C(=O)CN(C)C(=O)c2ccc(N3C(=O)C4CC=CCC4C3=O)cc2)cc1C` (stereo not drawn), the inhibition in data set [3] was less than 35%.
For the molecule `CC1(C)CCC(C)(C)c2cc(C(=O)COC(=O)c3ccc(N4C(=O)C5CC=CCC5C4=O)cc3)ccc21` (stereo not drawn), in data set [3], the inhibition was 32%.
Molecule `Cc1ccc(NCC(=O)Nc2ccc(N3C(=O)C4CC=CCC4C3=O)cc2)cc1C` (stereo not drawn) yielded an inhibition in data set [3] of less than 35%.
`CC1=CC(=O)N(c2ccc(C(=O)OCC(=O)c3ccc(C)c(C)c3)cc2)C1=O` yielded a Ki in data set [1] of 4800 nM.
In data set [3], `Cc1ccc(C(=O)COC(=O)c2ccc(N3C(=O)COCC3=O)cc2)cc1C` yielded an inhibition of 41%.
Still for that read-out and setting: to `Cc1ccc(NC(=O)NCc2ccc(N3C(=O)C4CC=CCC4C3=O)cc2)cc1C` (stereo not drawn) belongs less than 35%.
In the case of `O=C(COC(=O)c1ccc(N2C(=O)C3CC=CCC3C2=O)cc1)c1ccccc1` (stereo not drawn), in data set [3], the inhibition is 18%.
In data set [1], `Cc1ccc(C(=O)COC(=O)c2ccc(N3C(=O)[C@@H]4CCCC[C@H]4C3=O)cc2)cc1C` registered a Ki of 150 nM.
`Cc1ccc(OCCCNC(=O)c2ccc(N3C(=O)C4CC=CCC4C3=O)cc2)cc1C` (stereo not drawn) returned an inhibition in data set [3] of less than 35%.
For `Cc1ccc(CNC(=O)c2ccc(N3C(=O)C4CC=CCC4C3=O)cc2)cc1C` (stereo not drawn), the inhibition in data set [3] is less than 35%.
With `Cc1ccc(C(=O)COC(=O)c2ccc(N3C(=O)CC(C)CC3=O)cc2)cc1C`, in data set [1], the Ki was 1840 nM.
Take `Cc1ccc(C(=O)N2CCCN2C(=O)c2ccc(N3C(=O)C4CC=CCC4C3=O)cc2)cc1C` (stereo not drawn): the inhibition in data set [3] is less than 35%.
Regarding `Cc1ccc(C(=O)NNC(=O)c2ccc(N3C(=O)C4CC=CCC4C3=O)cc2)cc1C` (stereo not drawn), the inhibition in data set [3] is less than 35%.
As to `Cc1ccc(C(=O)COC(=O)c2ccc(N3C(=O)c4ccncc4C3=O)cc2)cc1C`, the inhibition in data set [3] was 33%.
In data set [1], `Cc1ccc(C(=O)COC(=O)c2ccc(N3C(=O)CC(C)C3=O)cc2)cc1C` (stereo not drawn) gave an inhibitory constant (Ki) of 411 nM.
For `O=C(COC(=O)c1ccc(N2C(=O)C3CC=CCC3C2=O)cc1)c1ccc(C2CCCCC2)cc1` (stereo not drawn), the inhibitory constant (Ki) in data set [1] is 18000 nM.
On the same count and under the same terms, under `CC1=CCC2C(=O)N(c3ccc(C(=O)OCC(=O)c4ccc(C)c(C)c4)cc3)C(=O)C2C1` (stereo not drawn) stands 216 nM.
As for `Cc1cc2c(cc1C)C(=O)N(NC(=O)c1ccc(N3C(=O)C4CC=CCC4C3=O)cc1)C2=O` (stereo not drawn), the inhibition in data set [3] was less than 35%.
Same read-out and setting: to `Cc1ccc(OCCNC(=O)c2ccc(N3C(=O)C4CC=CCC4C3=O)cc2)cc1C` (stereo not drawn) belongs less than 35%.
In data set [1], `COc1ccc(C(=O)COC(=O)c2ccc(N3C(=O)C4CC=CCC4C3=O)cc2)cc1[N+](=O)[O-]` (stereo not drawn) came in with a Ki of 1680 nM.
`O=C(COC(=O)c1ccc(N2C(=O)C3CC=CCC3C2=O)cc1)c1ccc(N2CCCC2)cc1` (stereo not drawn) came in with a Ki in data set [1] of 1090 nM.
Molecule `Cc1ccc(CCNC(=O)c2ccc(N3C(=O)C4CC=CCC4C3=O)cc2)cc1C` (stereo not drawn) had an inhibition in data set [3] of less than 35%.
Regarding `COc1ccc(C(=O)COC(=O)c2ccc(N3C(=O)C4CC=CCC4C3=O)cc2)cc1` (stereo not drawn), the inhibition in data set [3] was found to be 39%.
In turn, `Cc1ccc(NC(=O)c2ccc(N3C(=O)C4CC=CCC4C3=O)cc2)cc1C` (stereo not drawn) gave an inhibition in data set [3] of less than 35%.
`Cc1ccc(C2CN(C(=O)c3ccc(N4C(=O)C5CC=CCC5C4=O)cc3)CCO2)cc1C` (stereo not drawn): in data set [3], the inhibition was less than 35%.
Regarding `Cc1ccc(C(=O)COC(=O)c2ccc(N3C(=O)C4CC=CCC4C3=O)cc2)cc1[N+](=O)[O-]` (stereo not drawn), the Ki in data set [1] was found to be 3790 nM.
In data set [3], `Cc1ccc(CNC(=O)Nc2ccc(N3C(=O)C4CC=CCC4C3=O)cc2)cc1C` (stereo not drawn) registered an inhibition of less than 35%.
In data set [1], `COc1ccc(C(=O)COC(=O)c2ccc(N3C(=O)C4CC=CCC4C3=O)cc2)cc1OC` (stereo not drawn) registered a Ki of 1600 nM.
Consider `O=C(COC(=O)c1ccc(N2C(=O)C3CC=CCC3C2=O)cc1)c1ccc2c(c1)OCO2` (stereo not drawn), for which the inhibition in data set [3] was found to be 21%.
The molecule `Cc1ccc(C(=O)CN2C(=O)c3ccc(N4C(=O)C5CC=CCC5C4=O)cc3C2=O)cc1C` (stereo not drawn) came in with an inhibition in data set [3] of less than 35%.
In the case of `O=C(COC(=O)c1ccc(N2C(=O)C3CC=CCC3C2=O)cc1)c1ccc2ccccc2c1` (stereo not drawn), the Ki in data set [1] was found to be 303 nM.
For `Cc1ccc(C(=O)COC(=O)c2ccc(N3C(=O)C4=C(CCC4)C3=O)cc2)cc1C`, in data set [3], the inhibition was 10%.
In data set [1], `Cc1ccc(C(=O)COC(=O)c2ccc(N3C(=O)C4CC=CCC4C3=O)cc2)cc1C` (stereo not drawn) displayed an inhibition constant Ki of 172 nM.
Take `Cc1ccc(C(=O)COC(=O)c2ccc(N3C(=O)CCCC3=O)cc2)cc1C`: the inhibition constant Ki in data set [1] came to 3270 nM.
For the molecule `O=C(COC(=O)c1ccc(N2C(=O)C3CC=CCC3C2=O)cc1)c1ccc2c(c1)CCCC2` (stereo not drawn), the inhibitory constant (Ki) in data set [1] came to 171 nM.
On to `Cc1ccc(C(=O)CNC(=O)c2ccc(N3C(=O)C4CC=CCC4C3=O)cc2)cc1C` (stereo not drawn), for which, in data set [3], the inhibition is less than 35%.
In turn, `Cc1ccc(C(=O)COC(=O)c2ccc(N3C(=O)C4C5C=CC(C5)C4C3=O)cc2)cc1C` (stereo not drawn) displayed a Ki in data set [1] of 1010 nM. In other words, the single-digit micromolar range.
In the case of `O=C(COC(=O)c1ccc(N2C(=O)C3CC=CCC3C2=O)cc1)c1ccc2c(c1)OCCO2` (stereo not drawn), the inhibition constant (Ki) in data set [1] came to 2040 nM.
With `Cc1ccc(C(=O)COC(=O)c2ccc(N3CCCC3=O)cc2)cc1C`, the inhibition in data set [3] was 38%.
On the same count and under the same terms, to `Cc1ccc(C(=O)COCc2ccc(N3C(=O)C4CC=CCC4C3=O)cc2)cc1C` (stereo not drawn) belongs less than 35%.
In turn, `Cc1ccc(NC(=O)Nc2ccc(N3C(=O)C4CC=CCC4C3=O)cc2)cc1C` (stereo not drawn) had an inhibition in data set [3] of less than 35%.
For `Cc1ccc(C(=O)COC(=O)c2ccc(N3C(=O)C4CCC(C)CC4C3=O)cc2)cc1C` (stereo not drawn), the half-life in data set [2] was 2 h. In data set [1], this molecule came in with a Ki of 113 nM.
For the molecule `CC1=C(C)C(=O)N(c2ccc(C(=O)OCC(=O)c3ccc(C)c(C)c3)cc2)C1=O`, in data set [1], the affinity, expressed as Ki, was 6430 nM.

The values are drawn from ChEMBL document CHEMBL1139596, “Non-competitive inhibitors of metabotropic glutamate receptor 5 (mGluR5)” (Bioorg Med Chem Lett, 2005).
